From ChEMBL document CHEMBL4011617, “Ugi Reaction-Derived α-Acyl Aminocarboxamides Bind to Phosphatidylinositol 3-Kinase-Related Kinases, Inhibit HSF1-Dependent Heat Shock Response, and Induce Apoptosis in Multiple Myeloma Cells” (J Med Chem, 2017)
The source made the active and inactive calls. The rule behind the calls is not given here.

Legend:
INA-6 = test: Inhibition of heat shock response in human INA-6 cells assessed as reduction in HSF-1 mediated upregulation of the heat shock protein HSP27 at 50 uM preincubated for 4 hrs followed by HSP90 inhibitor and HSR inducer NVP-AUY922 addition measured after 4 hrs by ELISA; format: functional, cell-based
[1] = target: MICOS complex subunit MIC19 (Homo sapiens) (UniProt Q9NX63); test: Binding affinity to MICOS complex subunit MIC19 in human INA-6 cells after 3 hrs by nanoLC-MS/MS method; format: cell-based
Chain of MICOS complex subunit MIC19 (Homo sapiens) (Q9NX63 whole entry, one chain of several): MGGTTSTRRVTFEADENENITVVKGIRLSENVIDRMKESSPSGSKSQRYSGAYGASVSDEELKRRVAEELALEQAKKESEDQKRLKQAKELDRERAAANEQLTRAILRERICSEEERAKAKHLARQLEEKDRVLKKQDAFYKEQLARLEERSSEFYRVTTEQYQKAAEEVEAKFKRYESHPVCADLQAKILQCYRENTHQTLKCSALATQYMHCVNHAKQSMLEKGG
Procedure, shortened: (§1)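 The biotinylated inhibitor was loaded on streptavidin beads, with empty beads as the control. Eluates were trypsin-digested and run by nanoLC-MS/MS. Inhibitor/control ratios came from label-free quantification, taken as medians of five biological replicates. Enrichment was called at Benjamini-Hochberg-adjusted limma p < 0.02.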

[2] = target: CCR4-NOT transcription complex subunit 1 (Homo sapiens) (UniProt A5YKK6); test: Binding affinity to CCR4-NOT transcription complex subunit 1 in human INA-6 cells after 3 hrs by nanoLC-MS/MS method; format: cell-based; procedure, shortened: as §1
[3] = target: CCR4-NOT transcription complex subunit 2 (Homo sapiens) (UniProt Q9NZN8); test: Binding affinity to CCR4-NOT transcription complex subunit 2 in human INA-6 cells after 3 hrs by nanoLC-MS/MS method; format: cell-based; procedure, shortened: as §1
[4] = target: CCR4-NOT transcription complex subunit 6-like (Homo sapiens) (UniProt Q96LI5); test: Binding affinity to CCR4-NOT transcription complex subunit 6-like in human INA-6 cells after 3 hrs by nanoLC-MS/MS method; format: cell-based; procedure, shortened: as §1
[5] = target: CCR4-NOT transcription complex subunit 3 (Homo sapiens) (UniProt O75175); test: Binding affinity to CCR4-NOT transcription complex subunit 3 in human INA-6 cells after 3 hrs by nanoLC-MS/MS method; format: cell-based; procedure, shortened: as §1
Chain of CCR4-NOT transcription complex subunit 3 (Homo sapiens) (O75175 whole entry, one chain of several): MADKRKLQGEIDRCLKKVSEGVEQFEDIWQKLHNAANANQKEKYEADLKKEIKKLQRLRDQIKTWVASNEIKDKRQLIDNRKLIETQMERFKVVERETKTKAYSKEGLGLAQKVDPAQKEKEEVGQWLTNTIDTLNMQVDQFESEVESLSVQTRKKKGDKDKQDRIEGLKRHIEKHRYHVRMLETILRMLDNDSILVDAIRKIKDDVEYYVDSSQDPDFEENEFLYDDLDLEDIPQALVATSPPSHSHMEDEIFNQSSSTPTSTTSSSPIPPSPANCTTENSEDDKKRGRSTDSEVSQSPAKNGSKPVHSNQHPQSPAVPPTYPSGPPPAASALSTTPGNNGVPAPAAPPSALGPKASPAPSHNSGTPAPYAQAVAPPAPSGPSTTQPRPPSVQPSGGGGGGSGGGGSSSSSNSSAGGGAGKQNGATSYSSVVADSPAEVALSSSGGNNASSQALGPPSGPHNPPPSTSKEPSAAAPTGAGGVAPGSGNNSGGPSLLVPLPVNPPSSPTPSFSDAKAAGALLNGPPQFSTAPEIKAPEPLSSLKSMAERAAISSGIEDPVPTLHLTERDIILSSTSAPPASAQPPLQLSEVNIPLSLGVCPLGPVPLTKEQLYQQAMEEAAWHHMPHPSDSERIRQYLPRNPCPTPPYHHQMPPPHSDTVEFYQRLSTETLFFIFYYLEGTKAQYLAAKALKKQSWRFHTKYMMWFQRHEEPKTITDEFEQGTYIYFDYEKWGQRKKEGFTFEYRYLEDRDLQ

[6] = target: CCR4-NOT transcription complex subunit 10 (Homo sapiens) (UniProt Q9H9A5); test: Binding affinity to CCR4-NOT transcription complex subunit 10 in human INA-6 cells after 3 hrs by nanoLC-MS/MS method; format: cell-based; procedure, shortened: as §1
[7] = target: Serine/threonine-protein phosphatase 6 regulatory ankyrin repeat subunit C (Homo sapiens) (UniProt Q8NB46); test: Binding affinity to serine/threonine-protein phosphatase 6 regulatory ankyrin repeat subunit C in human INA-6 cells after 3 hrs by nanoLC-MS/MS method; format: cell-based; procedure, shortened: as §1
[8] = target: Serine-protein kinase ATM (Homo sapiens) (UniProt Q13315); test: Binding affinity to ATM protein in human INA-6 cells after 3 hrs by nanoLC-MS/MS method; format: cell-based; procedure, shortened: as §1
Chain of Serine-protein kinase ATM (Homo sapiens) (Q13315 whole entry): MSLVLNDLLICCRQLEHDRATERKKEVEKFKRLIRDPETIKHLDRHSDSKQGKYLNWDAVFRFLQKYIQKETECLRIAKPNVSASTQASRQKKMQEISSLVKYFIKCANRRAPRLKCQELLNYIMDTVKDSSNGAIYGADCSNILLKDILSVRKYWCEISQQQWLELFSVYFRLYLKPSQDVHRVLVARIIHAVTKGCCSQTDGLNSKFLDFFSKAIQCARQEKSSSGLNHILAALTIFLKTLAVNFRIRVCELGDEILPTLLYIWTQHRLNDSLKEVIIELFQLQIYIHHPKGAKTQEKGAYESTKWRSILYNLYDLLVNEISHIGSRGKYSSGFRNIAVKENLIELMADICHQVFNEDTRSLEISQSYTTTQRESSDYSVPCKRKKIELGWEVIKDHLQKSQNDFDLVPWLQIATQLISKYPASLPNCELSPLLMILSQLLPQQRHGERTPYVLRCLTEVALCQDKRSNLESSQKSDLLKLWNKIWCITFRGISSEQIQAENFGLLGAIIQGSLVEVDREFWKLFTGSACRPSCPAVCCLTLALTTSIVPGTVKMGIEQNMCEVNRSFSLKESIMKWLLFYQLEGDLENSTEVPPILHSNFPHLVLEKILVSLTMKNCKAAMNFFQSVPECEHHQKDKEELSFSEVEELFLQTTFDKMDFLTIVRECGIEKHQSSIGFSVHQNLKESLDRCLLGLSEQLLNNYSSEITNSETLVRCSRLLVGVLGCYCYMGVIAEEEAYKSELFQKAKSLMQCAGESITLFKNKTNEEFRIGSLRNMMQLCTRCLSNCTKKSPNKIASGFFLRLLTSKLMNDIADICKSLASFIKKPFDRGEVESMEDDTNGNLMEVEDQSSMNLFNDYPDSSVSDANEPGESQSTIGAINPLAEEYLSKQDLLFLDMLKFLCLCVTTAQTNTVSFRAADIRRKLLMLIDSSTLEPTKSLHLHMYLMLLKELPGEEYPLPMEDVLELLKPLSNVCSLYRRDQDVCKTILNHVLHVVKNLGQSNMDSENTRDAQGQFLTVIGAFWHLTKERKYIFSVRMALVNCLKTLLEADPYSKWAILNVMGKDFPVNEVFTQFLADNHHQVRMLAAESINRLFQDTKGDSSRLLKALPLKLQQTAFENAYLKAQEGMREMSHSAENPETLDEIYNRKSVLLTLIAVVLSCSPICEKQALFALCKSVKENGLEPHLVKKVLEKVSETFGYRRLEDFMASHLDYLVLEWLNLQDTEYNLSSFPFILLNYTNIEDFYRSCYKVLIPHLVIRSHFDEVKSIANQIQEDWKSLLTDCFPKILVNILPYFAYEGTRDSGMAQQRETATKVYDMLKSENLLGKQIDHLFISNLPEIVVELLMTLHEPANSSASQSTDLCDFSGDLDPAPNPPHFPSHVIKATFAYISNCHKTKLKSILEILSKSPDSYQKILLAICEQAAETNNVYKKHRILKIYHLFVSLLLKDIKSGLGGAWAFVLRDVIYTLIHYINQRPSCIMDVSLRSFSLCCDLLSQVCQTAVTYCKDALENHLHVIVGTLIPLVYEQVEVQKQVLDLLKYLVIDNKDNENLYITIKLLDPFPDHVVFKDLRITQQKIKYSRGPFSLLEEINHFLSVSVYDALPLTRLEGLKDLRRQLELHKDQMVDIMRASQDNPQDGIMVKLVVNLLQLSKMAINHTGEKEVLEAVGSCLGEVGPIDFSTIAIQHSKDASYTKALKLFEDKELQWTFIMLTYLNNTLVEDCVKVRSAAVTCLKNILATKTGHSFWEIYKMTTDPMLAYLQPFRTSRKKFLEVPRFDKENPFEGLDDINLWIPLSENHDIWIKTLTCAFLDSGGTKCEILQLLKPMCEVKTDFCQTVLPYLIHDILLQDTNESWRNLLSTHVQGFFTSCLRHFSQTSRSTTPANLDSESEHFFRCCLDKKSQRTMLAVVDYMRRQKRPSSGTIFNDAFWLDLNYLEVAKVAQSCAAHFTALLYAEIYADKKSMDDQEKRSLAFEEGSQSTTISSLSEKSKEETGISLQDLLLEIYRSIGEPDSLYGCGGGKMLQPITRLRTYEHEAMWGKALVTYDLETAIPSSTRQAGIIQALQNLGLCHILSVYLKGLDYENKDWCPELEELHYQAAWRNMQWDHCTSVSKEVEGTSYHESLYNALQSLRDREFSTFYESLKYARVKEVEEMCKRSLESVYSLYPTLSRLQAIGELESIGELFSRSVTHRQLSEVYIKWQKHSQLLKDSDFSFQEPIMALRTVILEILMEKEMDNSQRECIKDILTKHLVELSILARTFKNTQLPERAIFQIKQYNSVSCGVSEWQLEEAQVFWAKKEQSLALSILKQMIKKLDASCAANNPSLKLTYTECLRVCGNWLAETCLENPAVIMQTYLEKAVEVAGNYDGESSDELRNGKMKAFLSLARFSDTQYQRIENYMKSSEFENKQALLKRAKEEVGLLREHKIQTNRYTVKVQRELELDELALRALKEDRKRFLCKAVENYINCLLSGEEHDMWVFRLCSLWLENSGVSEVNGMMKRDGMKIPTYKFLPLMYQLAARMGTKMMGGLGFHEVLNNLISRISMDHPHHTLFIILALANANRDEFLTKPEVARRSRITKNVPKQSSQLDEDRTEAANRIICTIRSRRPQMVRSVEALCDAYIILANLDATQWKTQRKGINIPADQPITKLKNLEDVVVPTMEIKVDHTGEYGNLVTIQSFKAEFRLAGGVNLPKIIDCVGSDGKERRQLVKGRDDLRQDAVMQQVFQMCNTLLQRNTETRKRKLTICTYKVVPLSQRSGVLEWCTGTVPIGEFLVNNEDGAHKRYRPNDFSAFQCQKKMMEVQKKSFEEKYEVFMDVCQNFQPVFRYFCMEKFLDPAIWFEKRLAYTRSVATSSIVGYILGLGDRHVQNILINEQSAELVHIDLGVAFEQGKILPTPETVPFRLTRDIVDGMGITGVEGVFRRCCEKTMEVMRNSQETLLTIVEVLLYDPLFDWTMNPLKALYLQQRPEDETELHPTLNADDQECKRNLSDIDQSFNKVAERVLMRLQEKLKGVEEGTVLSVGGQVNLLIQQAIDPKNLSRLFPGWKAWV

[9] = target: Serine/threonine-protein kinase ATR (Homo sapiens) (UniProt Q13535); test: Binding affinity to ATR protein in human INA-6 cells after 3 hrs by nanoLC-MS/MS method; format: cell-based; procedure, shortened: as §1
[10] = target: Serine/threonine-protein kinase mTOR (Homo sapiens) (UniProt P42345); test: Binding affinity to mTOR protein in human INA-6 cells after 3 hrs by nanoLC-MS/MS method; format: cell-based; procedure, shortened: as §1
[11] = target: Serine/threonine-protein phosphatase 6 regulatory subunit 2 (Homo sapiens) (UniProt O75170); test: Binding affinity to PP6R2 protein in human INA-6 cells after 3 hrs by nanoLC-MS/MS method; format: cell-based; procedure, shortened: as §1
[12] = target: CCR4-NOT transcription complex subunit 9 (Homo sapiens) (UniProt Q92600); test: Binding affinity to RCD1 protein in human INA-6 cells after 3 hrs by nanoLC-MS/MS method; format: cell-based; procedure, shortened: as §1
Chain of CCR4-NOT transcription complex subunit 9 (Homo sapiens) (Q92600 whole entry, one chain of several): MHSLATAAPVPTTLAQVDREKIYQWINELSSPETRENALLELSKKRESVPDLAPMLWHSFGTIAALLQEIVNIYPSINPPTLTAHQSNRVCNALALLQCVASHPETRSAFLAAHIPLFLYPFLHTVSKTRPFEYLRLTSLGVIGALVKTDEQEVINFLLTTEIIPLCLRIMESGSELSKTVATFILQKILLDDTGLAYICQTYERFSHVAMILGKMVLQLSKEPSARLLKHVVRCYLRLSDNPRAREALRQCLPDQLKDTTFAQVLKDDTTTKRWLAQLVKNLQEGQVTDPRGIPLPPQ

[13] = target: Stalled ribosome sensor GCN1 (Homo sapiens) (UniProt Q92616); test: Binding affinity to GCN1 protein in human INA-6 cells after 3 hrs by nanoLC-MS/MS method; format: cell-based; procedure, shortened: as §1
[14] = target: Conserved oligomeric Golgi complex subunit 1 (Homo sapiens) (UniProt Q8WTW3); test: Binding affinity to COG1 in human INA-6 cells after 3 hrs by nanoLC-MS/MS method; format: cell-based; procedure, shortened: as §1
[15] = target: Conserved oligomeric Golgi complex subunit 3 (Homo sapiens) (UniProt Q96JB2); test: Binding affinity to COG3 in human INA-6 cells after 3 hrs by nanoLC-MS/MS method; format: cell-based; procedure, shortened: as §1
[16] = target: Conserved oligomeric Golgi complex subunit 7 (Homo sapiens) (UniProt P83436); test: Binding affinity to COG7 in human INA-6 cells after 3 hrs by nanoLC-MS/MS method; format: cell-based; procedure, shortened: as §1
Chain of Conserved oligomeric Golgi complex subunit 7 (Homo sapiens) (P83436 whole entry, one chain of several): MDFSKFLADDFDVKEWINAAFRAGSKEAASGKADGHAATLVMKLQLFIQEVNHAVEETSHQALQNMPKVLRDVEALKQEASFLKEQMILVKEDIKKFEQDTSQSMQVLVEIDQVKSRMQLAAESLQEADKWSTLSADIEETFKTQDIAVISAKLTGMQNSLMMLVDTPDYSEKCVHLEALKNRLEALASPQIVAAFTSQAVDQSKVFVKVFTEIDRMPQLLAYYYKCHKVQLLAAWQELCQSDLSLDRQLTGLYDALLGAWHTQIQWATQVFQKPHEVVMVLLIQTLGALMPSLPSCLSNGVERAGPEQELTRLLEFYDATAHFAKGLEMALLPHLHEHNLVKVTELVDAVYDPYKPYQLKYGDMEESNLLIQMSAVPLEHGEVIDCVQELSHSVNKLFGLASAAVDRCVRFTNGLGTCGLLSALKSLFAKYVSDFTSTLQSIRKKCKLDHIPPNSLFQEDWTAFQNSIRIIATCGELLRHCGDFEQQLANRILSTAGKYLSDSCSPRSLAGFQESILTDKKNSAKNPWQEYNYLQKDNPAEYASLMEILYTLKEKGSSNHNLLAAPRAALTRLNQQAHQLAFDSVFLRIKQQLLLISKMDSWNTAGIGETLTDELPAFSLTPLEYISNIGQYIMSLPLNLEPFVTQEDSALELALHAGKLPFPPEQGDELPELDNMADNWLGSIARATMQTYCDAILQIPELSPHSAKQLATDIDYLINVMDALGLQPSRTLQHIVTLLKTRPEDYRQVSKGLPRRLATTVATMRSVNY

[17] = target: Conserved oligomeric Golgi complex subunit 8 (Homo sapiens) (UniProt Q96MW5); test: Binding affinity to COG8 in human INA-6 cells after 3 hrs by nanoLC-MS/MS method; format: cell-based; procedure, shortened: as §1
[18] = target: DNA-dependent protein kinase catalytic subunit (Homo sapiens) (UniProt P78527); test: Binding affinity to PRKDC protein in human INA-6 cells after 3 hrs by Western blot method; format: cell-based
Procedure, shortened: (§2)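 INA-6 lysate was incubated with compound-coupled streptavidin beads or with beads only as the control. Captured-protein eluates were Western blotted with specific antibodies against DNA-PK, ATM, ATR or mTOR. H2AX staining or Ponceau S served as loading controls.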

[19] = target: Serine-protein kinase ATM (Homo sapiens) (UniProt Q13315); test: Binding affinity to ATM protein in human INA-6 cells after 3 hrs by Western blot method; format: cell-based; procedure, shortened: as §2
[20] = target: Serine/threonine-protein kinase ATR (Homo sapiens) (UniProt Q13535); test: Binding affinity to ATR protein in human INA-6 cells after 3 hrs by Western blot method; format: cell-based; procedure, shortened: as §2
[21] = target: Serine/threonine-protein kinase mTOR (Homo sapiens) (UniProt P42345); test: Binding affinity to mTOR protein in human INA-6 cells after 3 hrs by Western blot method; format: cell-based; procedure, shortened: as §2

`O=C(CCCC[C@@H]1SC[C@@H]2NC(=O)N[C@@H]21)NCCOCCOCCNCCOc1ccc(C(C(=O)NCc2ccccc2)N(C(=O)CCc2ccccc2)C2CC2)cc1` (mixture of isomers) was tested, and the “heat shock response inhibition (active/not active)” value (INA-6) was “inactive”, the Activity [1] was “Active” and the Activity [2] was “Active”. The Activity [3] was “Active”, the Activity [4] was “Active” and the Activity [5] was “Active”. The Activity [6] was “Active”, the Activity [7] was “Active” and the Activity [8] was “Active”. For the same compound, the Activity [9] was “Active”, the Activity [10] was “Active” and the Activity [11] was “Active”. The Activity [12] was “Active”, the Activity [13] was “Active” and the Activity [14] was “Active”. For the same compound, the Activity [15] was “Active”, the Activity [16] was “Active” and the Activity [17] was “Active”.

For `O=C(CCCC[C@@H]1SC[C@@H]2NC(=O)N[C@@H]21)NCCOCCOCCNCCOc1ccc(C(C(=O)NCc2ccccc2)N(C(=O)CCc2ccc(O)cc2)C2CC2)cc1` (mixture of isomers), the “heat shock response inhibition (active/not active)” value (INA-6) was “inactive”, the Activity [1] was “Active” and the Activity [2] was “Active”. The Activity [3] was “Active”, the Activity [4] was “Active” and the Activity [5] was “Active”. The Activity [6] was “Active”, the Activity [7] was “Active” and the Activity [8] was “Active”. For the same compound, the Activity [9] was “Active”, the Activity [10] was “Active” and the Activity [11] was “Active”. The Activity [12] was “Active”, the Activity [13] was “Active” and the Activity [14] was “Active”. For the same compound, the Activity [15] was “Active”, the Activity [16] was “Active” and the Activity [17] was “Active”. For the same compound, the Activity [18] was “Active”, the Activity [19] was “Active” and the Activity [20] was “Active”. For the same compound, the Activity [21] was “Active”.
